# Assay results pooled from the literature.
# Compare with care: the assays were run in different laboratories.
# CSF1R: Macrophage colony-stimulating factor 1 receptor (CSF1R, Homo sapiens, UniProt P07333)
# CSF1R autoinhibited: Macrophage colony-stimulating factor 1 receptor, autoinhibited (CSF1R, Homo sapiens, UniProt P07333)
SMILES,target,test,conditions,remaining binding
O=C(NCC1CCOCC1)c1n[nH]cc1NC(=O)c1c(F)cccc1F,CSF1R,"binding, competition with immobilised ligand",1 µM,100%
O=C(c1ccc(Nc2ncc(Cl)c(-c3cc4ccccc4s3)n2)cc1)N1CCC(N2CCCC2)CC1,CSF1R,"binding, competition with immobilised ligand",1 µM,24%
CN(C)c1ncc(F)c(-c2cnn3ncccc23)n1,CSF1R autoinhibited,binding,1 µM,69%
C=CC(=O)N1CCC(C(=O)NCC(=O)N2CCN(c3nc(-c4cnc(N)nc4C(F)F)nc(N4CCOCC4)n3)CC2)CC1,CSF1R,"binding, competition with immobilised ligand",1 µM,77%
C[C@H]1CCN(c2nccc(-c3cnn4ncccc34)n2)C1,CSF1R autoinhibited,binding,1 µM,75%
c1cncc(-c2cccc(Nc3nccc(NC4CCCCC4)n3)c2)c1,CSF1R,"binding, competition with immobilised ligand",10 µM,0.15%
CNC(=O)[C@@H]1CC[C@@H](n2c(-c3ccc4cnccc4c3)nc3ccc(C(=O)NCc4cccc(C(N)=O)c4)cc32)C1,CSF1R,"binding, competition with immobilised ligand",1 µM,100%
N[C@H]1CCN(c2nccc(-c3cnn4ncccc34)n2)C1,CSF1R autoinhibited,binding,1 µM,100%
COc1cc(-c2cn(C3CCc4c(F)cccc4N(CC(F)(F)F)C3=O)nn2)ccc1-n1cnc(C)c1 (stereo not drawn),CSF1R autoinhibited,"cell-free assay, competition with immobilised ligand",1 µM,100%
COc1ccnn2ncc(-c3ccnc(N(C)C)n3)c12,CSF1R autoinhibited,binding,1 µM,91%
CNC(=O)Nc1ccc2c(c1)[C@@]1(CC2)OC(=O)N(CC(=O)N(Cc2ccc(F)cc2)[C@@H](C)C(F)(F)F)C1=O,CSF1R autoinhibited,"cell-free assay, competition with immobilised ligand",1 µM,100%
Nc1ncc2c(n1)-c1c([nH]c3ccc(C#CC4CC4)cc13)CCCC2,CSF1R autoinhibited,"binding, competition with immobilised ligand",1 µM,85%
CC(=O)Nc1c(C(C)=O)c(=O)n(C)c2nc(-c3ccc(Cl)cc3Cl)c(-c3ccc(Cl)cc3)cc12,CSF1R,"cell-free assay, competition with immobilised ligand",1 µM,100%
CN(CCCC(F)(F)F)c1nccc(-c2cnn3ncccc23)n1,CSF1R autoinhibited,binding,1 µM,100%
CS(=O)(=O)N1CCCC(NC(=O)[C@H](CCC2CCCCC2)NC(=O)c2ccc(CNc3ncnc4c3nnn4-c3ccccc3)cc2)C1 (stereo partly drawn),CSF1R autoinhibited,"cell-free assay, competition with immobilised ligand",0.1 µM,100%
O=C(NCCCN1CCOCC1)c1ccc(Nc2ncc(Cl)c(-c3ccc(Cl)s3)n2)cc1,CSF1R,"binding, competition with immobilised ligand",1 µM,15%
CS(=O)(=O)N1CCCC(NC(=O)[C@H](CCC2CCCCC2)NC(=O)c2ccc(CNC(=O)c3cnc4ccccn34)cc2)C1 (stereo partly drawn),CSF1R autoinhibited,"cell-free assay, competition with immobilised ligand",0.1 µM,100%
Cc1cnc(Nc2ccc(C(=O)N3CCC(N4CCCC4)CC3)cc2)nc1-c1cc2ccccc2s1,CSF1R,"binding, competition with immobilised ligand",1 µM,12%
